Results taken from ChEMBL document CHEMBL1795208 (J Med Chem, 2011).

Tests used:
Assay type in all cases: functional, cell-based
[1] = test system: SK-BR-3; assay: Antiproliferative activity against human SKBR3 cells expressing HER2 after 72 hrs by MTS/PMS assay; details: SK-BR-3, 72 h
Method in brief: (§1)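 Cells kept in Advanced DMEM/F12 (1:1) with non-essential amino acids, 2 mM L-glutamine, penicillin, streptomycin and 10% FBS at 37 °C, 5% CO2. Seeded at 2000/well, attached overnight. Compound added in DMSO across a concentration range (1% DMSO final) for 72 h. Viable cells read by MTS/PMS and normalized to 1% DMSO controls (100%). IC50 taken from separate triplicate experiments.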

[2] = test system: MCF7; assay: Antiproliferative activity against human MCF7 cells expressing estrogen receptor after 72 hrs by MTS/PMS assay; details: MCF7, 72 h; method in brief: as §1
[3] = Antiproliferative activity against human androgen-independent PC3MM2 cells after 72 hrs by MTS/PMS assay; details: PC3MM2, 72 h; method in brief: as §1

## Cc1c(OCCCN(C)C)ccc2cc(NC(=O)c3cc4ccccc4[nH]3)c(=O)oc12
[1]
  IC50: 1.13 µM
[2]
  IC50: 5.23 µM
[3]
  IC50: 13700 nM

## CO[C@@H]1[C@@H](O)[C@@H](O)[C@H](Oc2ccc3cc(NC(=O)c4cc5ccccc5[nH]4)c(=O)oc3c2C)OC1(C)C
[1]
  IC50: 0.37 µM

## CO[C@H]1[C@H](OC(=O)c2ccc(C)[nH]2)[C@H](O)[C@@H](Oc2ccc3c(O)c(NC(=O)c4c[nH]c(C(=O)Nc5c(O)c6ccc(O[C@H]7OC(C)(C)[C@@H](OC)[C@H](OC(=O)c8ccc(C)[nH]8)[C@@H]7O)c(C)c6oc5=O)c4C)c(=O)oc3c2C)OC1(C)C [COUMERMYCIN A1]
[1]
  IC50: 70 µM

## CO[C@@H]1[C@@H](O)[C@@H](O)[C@H](Oc2ccc3cc(NC(=O)CCCCC(=O)Nc4cc5ccc(O[C@H]6OC(C)(C)[C@@H](OC)[C@H](O)[C@@H]6O)cc5oc4=O)c(=O)oc3c2C)OC1(C)C
[1]
  IC50: 2 µM

## COc1cc2cc(NC(=O)c3ccc(O)c(CC=C(C)C)c3)c(=O)oc2c(C)c1OCCCN(C)C
[1]
  IC50: 0.39 µM
[2]
  IC50: 0.8 µM
[3]
  IC50: 1380 nM

## COc1c(OCCCN(C)C)ccc2cc(NC(=O)c3ccc(OC(C)=O)c(CC=C(C)C)c3)c(=O)oc12
[1]
  IC50: 0.78 µM
[2]
  IC50: 2.14 µM
[3]
  IC50: 4590 nM

## COc1c(OC2CCN(C)CC2)ccc2cc(NC(=O)c3ccc(OC(C)=O)c(CC=C(C)C)c3)c(=O)oc12
[1]
  IC50: 1.07 µM
[2]
  IC50: 1.64 µM
[3]
  IC50: 3980 nM

## COc1cccc(-c2cc(C(=O)Nc3cc4ccc(OCC(O)CO)c(C)c4oc3=O)ccc2OC)c1 (stereo unspecified)
[1]
  IC50: > 50 µM
[2]
  IC50: > 50 µM
[3]
  IC50: 190 nM

## COc1cccc(-c2cc(C(=O)Nc3cc4ccc(OC5CC(C)(C)C[C@@H](O)[C@H]5O)c(OC)c4oc3=O)ccc2OC)c1 (stereo partly specified)
[1]
  IC50: 3.45 µM
[2]
  IC50: 1.56 µM

## COc1cccc(-c2cc(C(=O)Nc3cc4cc(OC)c(OS(=O)(=O)c5ccc(C)cc5)c(C)c4oc3=O)ccc2OC)c1
[1]
  IC50: > 100 µM
[2]
  IC50: > 100 µM
[3]
  IC50: > 100000 nM

## COc1cc2cc(NC(=O)c3ccc(OC(C)=O)c(CC=C(C)C)c3)c(=O)oc2c(C)c1OC1CCN(C)CC1
[1]
  IC50: 0.42 µM
[2]
  IC50: 0.58 µM
[3]
  IC50: 1410 nM

## COc1cccc(-c2cc(C(=O)Nc3cc4ccc(OC5CC(C)C[C@@H](O)[C@H]5O)c(OC)c4oc3=O)ccc2OC)c1 (stereo partly specified)
[1]
  IC50: 6.38 µM
[2]
  IC50: 8.52 µM

## COc1cccc(-c2cc(C(=O)Nc3cc4ccc(OC5OC(C)(C)[C@H](OC)[C@@H](O)[C@H]5O)c(C)c4oc3=O)ccc2OC)c1 (stereo partly specified)
[1]
  IC50: 7.5 µM
[2]
  IC50: 18.7 µM

## CC(C)=CCc1cc(C(=O)Nc2cc3ccc(OCCCN(C)C)c(C)c3oc2=O)ccc1O
[3]
  IC50: 1810 nM

## COc1cccc(-c2cc(C(=O)Nc3cc4cc(OC)c(OC5CC(C)(C)C[C@@H](O)[C@H]5O)c(C)c4oc3=O)ccc2OC)c1 (stereo partly specified)
[1]
  IC50: > 100 µM
[2]
  IC50: > 100 µM

## COc1cccc(-c2cc(C(=O)Nc3cc4cc(OC)c(OC5CC(C)C[C@@H](O)[C@H]5O)c(C)c4oc3=O)ccc2OC)c1 (stereo partly specified)
[1]
  IC50: > 100 µM
[2]
  IC50: > 100 µM

## COc1cccc(-c2cc(C(=O)Nc3cc4ccc(OC5CCC[C@@H](O)[C@H]5O)c(OC)c4oc3=O)ccc2OC)c1 (stereo partly specified)
[1]
  IC50: 7.44 µM
[2]
  IC50: 5.46 µM

## CO[C@@H]1[C@@H](OC(N)=O)[C@@H](O)[C@H](Oc2ccc3cc(NC(=O)c4ccc(O)c(CC=C(C)C)c4)c(=O)oc3c2C)OC1(C)C
[1]
  IC50: 7.5 µM

## CC(C)=CCc1cc(C(=O)Nc2cc3ccc(OC4CCN(C)CC4)c(C)c3oc2=O)ccc1O
[3]
  IC50: 1370 nM

## COc1cccc(-c2cc(C(=O)Nc3cc4cc(OC)c(OC5CCC[C@@H](O)[C@H]5O)c(C)c4oc3=O)ccc2OC)c1 (stereo partly specified)
[1]
  IC50: 8.18 µM
[2]
  IC50: 10.1 µM

## CO[C@@H]1[C@@H](O)[C@@H](O)[C@H](Oc2ccc3cc(NC(=O)c4ccc(O)c(CC=C(C)C)c4)c(=O)oc3c2C)OC1(C)C
[1]
  IC50: 0.5 µM

## CC(=O)Oc1ccc(C(=O)Nc2cc3ccc(OC4CCN(C)CC4)c(C)c3oc2=O)cc1CC=C(C)C
[3]
  IC50: 2120 nM

## COc1cccc(-c2cc(C(=O)Nc3cc4cc(OC)c(OCC(O)CO)c(C)c4oc3=O)ccc2OC)c1 (stereo unspecified)
[1]
  IC50: 19.4 µM
[2]
  IC50: 20.5 µM

## CC(=O)Oc1ccc(C(=O)Nc2cc3ccc(OCCCN(C)C)c(C)c3oc2=O)cc1CC=C(C)C
[3]
  IC50: 1420 nM
